MrgX1 allo act: human MrgX1 positive allosteric modulation, primary screen. Q96LB2. MrgX1-HEK293, Fluo-4 calcium flux, FDSS; active compounds read high. B-score at 10 µM. hit rate 0.63% among 310,000. AID 588675;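 active = plate-corrected calcium response at least 3 library SD above typical, normal starting fluorescence, not activating the receptor alone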;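 also: compound read alongside a low EC10 to EC30 dose of BAM8-22 agonist; peak minus trough fluorescence over baseline measured at the second addition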
RGS4 act: RGS4 potentiation or activation. HEK293 M3R/inducible RGS4, carbachol calcium flux Fluo4; active compounds read low. B-score at 10 µM. hit rate 0.92% among 310,000;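 active = B-score of the integrated calcium signal more than 4 SD below the library mean, with starting fluorescence not abnormally high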;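 also: negative B-score means reduced calcium response which marks RGS4 activation or potentiation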
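Material: Inducible-RGS4 HEK293 cells carrying M3 receptor; also added: carbachol at ECmax as muscarinic agonist stimulus; incubation: compound preincubation 20 min at room temperature before agonist; signal: Fluo4-AM (2 µM) calcium-flux fluorescence, kinetic read; measure: integrated calcium ratio converted to B score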
MrgX1 agonist: activates human MrgX1 receptor signaling | Q96LB2 | MrgX1-HEK293 cells, Fluo-4 calcium fluorescence, agonist mode; active compounds read high | B-score at 10 µM | hit rate 0.44% among 310,000 | AID 588627;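 active = calcium response B-score plate-corrected fluorescence ratio at least 3 library SD, with starting fluorescence B-score inside 5 SD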
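Assay system: stable human MrgX1 HEK293 cell line. Quantity: 15,000 cells per well. Schedule: cells plated overnight, dye loaded 0.5 h 37 °C, 0.5 h room temperature. Detection: Fluo-4 NW calcium-flux fluorescence, kinetic read. Read-out basis: peak-minus-minimum fluorescence over baseline, converted to B scores. Control set: positive and negative control wells on each plate.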
RGS4 inh: inhibitors of human RGS4. B-score at 10 µM. HEK293 M3R/RGS4 inducible, Fluo-4 calcium flux; active compounds read high; triggered by carbachol at its EC20. hit rate 0.45% among 310,000. P49798;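 active = B-score, a plate-corrected calcium signal, over three deviations above library mean, with baseline fluorescence within five deviations of library mean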;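 also: RGS4 expression induced by doxycycline in cells with stable M3 receptor; B-score is computed from the integrated fluorescence ratio over baseline after carbachol; higher B-score means a larger calcium signal and so more RGS4 inhibition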
Target sequence (P49798 whole entry, looked up): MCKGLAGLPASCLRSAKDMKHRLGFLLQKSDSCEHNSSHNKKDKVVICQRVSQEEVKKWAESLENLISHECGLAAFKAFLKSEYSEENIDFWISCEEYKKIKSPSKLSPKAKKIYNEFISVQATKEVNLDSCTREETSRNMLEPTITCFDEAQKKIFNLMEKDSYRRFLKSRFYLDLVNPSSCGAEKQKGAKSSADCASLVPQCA
MrgX1 antagonist: blocks BAM8-22 activation of human MrgX1 receptor; B-score at 10 µM; hit rate 1.3% among 310,000; Q96LB2; AID 588676; MRGX1-HEK293 calcium flux, Fluo-4, BAM8-22 antagonism; active compounds read low;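 active = calcium-response B-score plate-corrected more than 3 library SD below zero, starting fluorescence within 5 deviations, no agonist response on first addition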;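 also: peak minus trough fluorescence over baseline after final BAM8-22 challenge near maximal dose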
PHOSPHO1 block: blocks human PHOSPHO1 phosphatase activity | recombinant PHOSPHO1, absorbance phosphatase assay | inhibition, % at 13.3 µM | hit rate 1.1% among 290,000 | AID 1565; in the data active = inhibition above about 60%
Target sequence (Q8TCT1 whole entry, looked up): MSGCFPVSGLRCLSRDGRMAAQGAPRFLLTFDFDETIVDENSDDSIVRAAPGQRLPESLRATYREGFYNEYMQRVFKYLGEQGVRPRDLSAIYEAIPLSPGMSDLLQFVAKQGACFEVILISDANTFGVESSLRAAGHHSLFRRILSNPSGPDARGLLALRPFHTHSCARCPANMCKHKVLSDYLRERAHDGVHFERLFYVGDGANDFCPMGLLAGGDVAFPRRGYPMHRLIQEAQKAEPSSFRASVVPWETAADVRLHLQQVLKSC
An asterisk follows results filed as active; i = inactive; nt = not tested or not shown. Sampled rows, rich in hits. Any-hit rate of the full collection: about 4.5%.

SMILES	MrgX1 allo act	RGS4 act	MrgX1 agonist	RGS4 inh	MrgX1 antagonist	PHOSPHO1 block
O=[N+]([O-])c1ccc(N2CCN(S(=O)(=O)c3ccc(Cl)c(Cl)c3)CC2)cc1NCCN1CCOCC1	i	i	i	i	i	-12
CCC(C)[C@H](NS(=O)(=O)c1ccc(C)cc1)C(=O)N1CCC(C(=O)N[C@@H](Cc2ccccc2)C(=O)O)CC1 (stereo partly drawn)	i	i	i	i	i	34
CCNc1cc(N2CCN(S(=O)(=O)c3ccc4c(c3)CCCC4)CC2)ccc1[N+](=O)[O-]	i	i	i	i	-7.5*	-10
CN(C)c1cc[n+](CC(=O)Nc2ccc(Oc3ccccc3)cc2)cc1	i	-9.1*	i	i	i	44
Cc1ccc(-n2c(C3CC3c3ccc(Cl)cc3)n[nH]c2=S)cc1 (stereo not drawn)	i	i	i	i	i	97*
CCCCNC(=O)C(NS(=O)(=O)c1cccc2nsnc12)c1ccccc1 (stereo not drawn)	i	i	i	i	i	-32
CCOc1ccc(N)c(SSc2cc(OCC)ccc2N)c1	i	i	29*	i	i	67*
CCN(CC(=O)Nc1ccc2c(c1)OCCO2)C(=O)C1CC(=O)N(c2ccc(OC)cc2OC)C1 (stereo not drawn)	i	i	i	i	i	nt
Cc1ccc(N/N=C/c2c(O)cc(C)oc2=O)cc1	i	nt	i	nt	i	88*
CC1C2CC(C/C2=N/NC(=O)c2cccs2)C1(C)C (stereo not drawn)	8.7*	i	i	i	i	-36
CCCN1C2=C(C(=O)CC(C)(C)C2)C(c2ccc(F)cc2)C2=C1c1ccccc1C2=O (stereo not drawn)	i	i	i	i	-8.7*	19
Cc1cc(N=NC(=O)c2ccccc2O)c2ccccc2c1O	i	i	i	i	i	70*
Cc1ccc(-n2nc3c(=O)n(CC(=O)NCc4ccccn4)nc(C)c3c2C)cc1	i	i	i	i	i	33
Cc1cc(S(=O)(=O)N2CCCC(N(C)CCc3ccccn3)C2)c(C)s1 (stereo not drawn)	i	i	i	i	i	75*
Cn1c(SCC(=O)N2CCCC2=O)nc2ccccc21	i	i	i	i	i	32
Cc1ccc(C(=O)CSc2nc3cc(S(=O)(=O)N4CCOCC4)ccc3o2)cc1	i	i	i	i	i	68*
N#C/C(C(=O)NCc1ccccc1)=C1/N=C(NC(=O)c2ccco2)c2ccccc21	i	i	i	i	i	33
Oc1cccc(/C=N/N(Cc2ccccc2)c2ccccc2)c1	i	i	i	i	i	36
O=[N+]([O-])c1ccc(N2CCN(c3cccc(Cl)c3)CC2)cn1	i	i	i	i	i	-28
CCOC(=O)c1ccc(N2CCOCC2)c(NC(=O)COCC(=O)O)c1	i	i	i	i	i	25
O=C1COc2ccc(S(=O)(=O)NCCc3ccccc3)cc2N1	i	i	i	i	i	27
CCn1c(N2CCN(CC(=O)c3c(C)n(C)c4ccccc34)CC2)nc2c1c(=O)[nH]c(=O)n2C	i	i	i	i	i	92*
O=C(O)CSc1nc2ccccc2s1	i	i	i	i	i	2
Cc1cc(C(=O)CSc2nnc(N)s2)c(C)n1CCc1ccc(F)cc1	i	i	i	i	i	-55
CC(=O)Nc1ccc(C(=S)NCc2ccco2)cc1	i	i	i	i	i	94*
SMILES	MrgX1 allo act	RGS4 act	MrgX1 agonist	RGS4 inh	MrgX1 antagonist	PHOSPHO1 block
C/C(CCc1oc2ccc(Br)cc2c1-c1ccc(C)o1)=N/O	i	i	i	i	-6.3*	-8
O=c1/c(=C/c2ccco2)sc2nc(-c3ccccc3Br)nn12	i	nt	i	nt	i	98*
O=C(NC(=S)Nc1cccc(S(=O)(=O)NC2=NCCC2)c1)c1cc(-c2ccco2)nc2ccccc12	i	i	i	i	-4.9*	-19
COc1ccc(S(=O)(=O)n2nc(OC(=O)c3ccccc3)cc2N)cc1	i	i	i	i	i	7
O=C(O)c1ccccc1C(=O)NCCc1c(C(=O)O)[nH]c2ccc(F)cc12	i	i	i	i	i	20
COc1cccc(C2c3c(-c4cc(Cl)c(C)cc4O)n[nH]c3C(=O)N2Cc2cccnc2)c1 (stereo not drawn)	i	i	i	11*	i	4
O=C(CN1CCCC1)N1c2ccccc2Sc2ccc(C(F)(F)F)cc21	i	-8.1*	i	i	i	-14
CCOC(=O)c1cc(S(=O)(=O)NCc2ccc3c(c2)OCO3)cn1C	i	i	i	i	i	62*
Cc1cccc(Nc2nc(-c3cccs3)cs2)n1	i	i	i	i	i	-3
CCCC(=O)n1nc(-c2ccc(C)cc2)nc1NCc1ccco1	i	i	i	i	i	28
O=C(CN1C(=O)NC2(CCCC2)C1=O)N1CCN(S(=O)(=O)c2ccccc2F)CC1	i	i	i	i	i	29
CCOc1cc(CNCc2cccs2)ccc1OCC(=O)NC(C)(C)C	i	i	i	i	i	-15
Cc1cc(-c2nn(C)c(=O)c3ccccc23)ccc1CNC(=O)NC1CCCCC1	i	i	i	i	i	30
COc1cccc(OC(=O)c2cc3ccccc3oc2=O)c1	i	i	i	i	-5*	49
O=C(CSc1n[nH]c(=O)[nH]c1=O)N/N=C/c1ccccc1	i	i	i	i	i	-4
CCc1cccc(CC)c1NC(=O)COC(=O)c1ccccc1-c1nc2ccccc2s1	i	i	i	i	i	178*
CCOc1ccc(NC(=O)N2CCC(c3nc4ccccc4[nH]3)CC2)cc1	i	i	i	i	i	-27
COc1ccc(C(=O)c2c(-c3cccc(C)c3)oc3ccc(N4CCOCC4)cc23)cn1	i	i	i	i	i	-2
C/C(Cc1ccccc1)=N\NC(=O)CNC(=O)c1ccccc1Br	i	i	i	i	i	-4
O=C(c1ccccc1)c1ccc(OCCCN2CCCCC2)cc1	i	-7.2*	i	i	i	20
O=C(c1ccc(S(=O)(=O)Cc2cc(F)ccc2F)c([N+](=O)[O-])c1)N1CCCC1	7.2*	i	i	i	i	-1
CCC(C)[C@H](N)c1cn([C@@H](Cc2cc3ccccc3[nH]2)C(=O)N2CCNCC2)nn1 (stereo partly drawn)	i	i	i	i	i	-24
Cc1cc(C=C2C(=O)c3ccccc3C2=O)c(C)n1-c1cccc(C(=O)O)c1	10*	i	i	i	i	-10
O=C1NC2(CCCCCC2)Oc2ccccc21	i	i	i	i	i	-1
